Laboratory results published in ChEMBL document CHEMBL1155331, “Synthesis and SAR of a novel positive allosteric modulator (PAM) of the metabotropic glutamate receptor 4 (mGluR4)” (Bioorg Med Chem Lett, 2009).

Experiments:
[1] = target: T1, Metabotropic glutamate receptor 4 (Homo sapiens, UniProt Q14833); experiment: Allosteric modulator activity at human mGlu4 receptor expressed in CHO cells coexpressing Gqi5 assessed as effect on calcium flux; assay type: functional, cell-based
[2] = target: T1, Metabotropic glutamate receptor 4; experiment: Allosteric modulator activity at human mGlu4 receptor expressed in CHO cells coexpressing Gqi5 assessed as effect on calcium flux in relative to glutamate; assay type: functional, cell-based
Outline: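 hmGluR4/Gqi5 stably transfected CHO cells, 30,000/well, grown overnight at 37 °C, 5% CO2; loaded with 1 μM Fluo-4 AM for 45 min at 37 °C in HBSS/20 mM HEPES/2.5 mM probenecid. Baseline fluorescence read (ex 470, em 540 nm); compound preincubated ~2.5 min, then glutamate EC20, then EC80 2 min later. Ca2+ flux read; 10-point 1:3 concentration-response curves.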

T1 sequence (Q14833 whole entry): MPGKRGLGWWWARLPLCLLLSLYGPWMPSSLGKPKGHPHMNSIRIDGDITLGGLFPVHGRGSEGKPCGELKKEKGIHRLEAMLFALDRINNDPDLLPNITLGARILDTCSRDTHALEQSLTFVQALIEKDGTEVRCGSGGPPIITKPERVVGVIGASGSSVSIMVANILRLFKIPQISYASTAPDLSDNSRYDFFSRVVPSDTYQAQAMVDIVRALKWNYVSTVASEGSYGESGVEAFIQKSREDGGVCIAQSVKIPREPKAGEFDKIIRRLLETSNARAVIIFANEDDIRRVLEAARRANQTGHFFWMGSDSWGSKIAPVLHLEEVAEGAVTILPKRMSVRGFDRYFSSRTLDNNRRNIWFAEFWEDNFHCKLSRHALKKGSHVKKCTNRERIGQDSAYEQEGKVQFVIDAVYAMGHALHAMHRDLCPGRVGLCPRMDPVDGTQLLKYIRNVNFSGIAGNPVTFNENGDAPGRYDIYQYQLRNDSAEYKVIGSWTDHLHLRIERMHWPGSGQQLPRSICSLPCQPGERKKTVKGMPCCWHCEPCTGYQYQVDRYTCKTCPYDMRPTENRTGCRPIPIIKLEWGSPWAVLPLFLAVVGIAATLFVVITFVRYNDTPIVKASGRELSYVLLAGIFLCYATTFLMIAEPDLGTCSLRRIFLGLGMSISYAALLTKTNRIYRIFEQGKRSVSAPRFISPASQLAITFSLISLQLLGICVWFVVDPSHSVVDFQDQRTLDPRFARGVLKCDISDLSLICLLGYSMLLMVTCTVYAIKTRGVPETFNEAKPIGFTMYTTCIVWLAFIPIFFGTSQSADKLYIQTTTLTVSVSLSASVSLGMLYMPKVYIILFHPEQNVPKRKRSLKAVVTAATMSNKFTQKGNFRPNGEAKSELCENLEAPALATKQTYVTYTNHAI

Structure (SMILES)	EC50 ([1]; cho)	EC50 ([1]; read-out: EC50)	Emax [2]
CN(C)C(=O)[C@@H]1CCCC[C@@H]1C(=O)Nc1cc(Cl)cc(Cl)c1	Not Active		
O=C(Nc1ccc(F)c(F)c1)[C@H]1CCCC[C@H]1C(=O)O	Not Active		
O=C(Nc1cc(Cl)cc(Cl)c1)[C@@H]1[C@H](C(=O)O)[C@@H]2C=C[C@H]1C2	Not Active		
O=C(Nc1cc(Cl)cc(Cl)c1)[C@H]1CCCC[C@H]1C(=O)N1CCOCC1	Not Active		
Cc1cc(C)cc(NC(=O)[C@H]2CCCC[C@H]2C(=O)O)c1	Not Active		
O=C(O)C1CCCN(C(=O)Nc2cc(Cl)cc(Cl)c2)C1 (stereo not given)	Not Active		
N#C[C@@H]1CCCC[C@@H]1C(=O)Nc1cc(Cl)cc(Cl)c1		2 µM	55%
O=C(O)CCC(=O)Nc1cc(Cl)cc(Cl)c1	Not Active		
CC1(C)[C@H](C(=O)Nc2cc(Cl)cc(Cl)c2)[C@@H]1C(=O)O	Not Active		
O=C(Nc1cc(Cl)cc(Cl)c1)[C@H]1CCC[C@H]1C(=O)O	Not Active		
O=C(NCc1ccccc1)[C@H]1CCCC[C@H]1C(=O)O	Not Active		
CCCNC(=O)[C@@H]1CCCC[C@@H]1C(=O)Nc1cc(Cl)cc(Cl)c1		9.6 µM	57%
O=C(NN1CCOCC1)[C@H]1CCCC[C@H]1C(=O)O	Not Active		
O=C(NC1CCC1)[C@H]1CCCC[C@H]1C(=O)O	Not Active		
O=C(Nc1cc(Cl)cc(Cl)c1)[C@H]1CCCC[C@H]1c1nsc(=O)[nH]1	Not Active		
O=C(Nc1cc(Cl)cc(Cl)c1)[C@H]1CCCC[C@H]1C(=O)O (relative stereo)		0.74 µM	127%
O=C(Nc1cc(Cl)cc(Cl)c1)[C@H]1CC=CC[C@H]1C(=O)O		2.7 µM	150%
O=C(Nc1cc(F)cc(Cl)c1)[C@H]1CCCC[C@H]1C(=O)O		2 µM	138%
CNC(=O)[C@@H]1CCCC[C@@H]1C(=O)Nc1cc(Cl)cc(Cl)c1		10 µM	106%

Structure (SMILES)	EC50 ([1]; cho)	EC50 ([1]; read-out: EC50)	Emax [2]
O=C(Nc1cc(Cl)cc(Cl)c1)[C@H]1CCCC[C@H]1C(=O)NC1CC1	Not Active		
O=C(O)[C@@H]1CCC[C@H](C(=O)Nc2cc(Cl)cc(Cl)c2)C1	Not Active		
O=C1[C@H]2CCCC[C@H]2C(=O)N1c1cc(Cl)cc(Cl)c1		3.3 µM	152%
O=C(Nc1cccc(Br)c1)[C@H]1CCCC[C@H]1C(=O)O	Not Active		
Cc1ccc(NC(=O)[C@H]2CCCC[C@H]2C(=O)O)cc1C	Not Active		
O=C(Nc1cc(Cl)cc(Cl)c1)[C@@H]1[C@H](C(=O)O)[C@H]2C=C[C@@H]1C2	Not Active		
O=C(Nc1ccccn1)[C@H]1CCCC[C@H]1C(=O)O	Not Active		
O=C(Nc1ccccc1)[C@H]1CCCC[C@H]1C(=O)O		> 10 µM	39%
O=C(Nc1cc(Cl)cc(Cl)c1)[C@H]1CC[C@H]1C(=O)O (single isomer, unassigned)	Not Active		
O=C(Nc1cc(F)cc(F)c1)[C@H]1CCCC[C@H]1C(=O)O	Not Active		
CC1=CC[C@H](C(=O)Nc2cc(Cl)cc(Cl)c2)[C@H](C(=O)O)C1	Not Active		
NC(=O)[C@@H]1CC=CC[C@@H]1C(=O)Nc1cc(Cl)cc(Cl)c1		3.1 µM	94%
Cc1nc(NC(=O)[C@H]2CCCC[C@H]2C(=O)O)nn1C	Not Active		
O=C(Nc1cc(Cl)cc(Cl)c1)[C@H]1CCCC[C@H]1c1nnn[nH]1		> 10 µM	152%
O=C(Nc1cc(C(F)(F)F)cc(C(F)(F)F)c1)[C@H]1CCCC[C@H]1C(=O)O	Not Active		
O=C(Nc1cc(Cl)cc(Cl)c1)[C@H]1CCCC[C@H]1C(=O)NCC1CC1		10 µM	80%
NC(=O)[C@@H]1CCCC[C@@H]1C(=O)Nc1cc(Cl)cc(Cl)c1		0.95 µM	104%
O=C(Nc1cc(Cl)cc(Cl)c1)[C@H]1CCCC[C@H]1C(=O)NC1CCCC1	Not Active		
O=C(NC1CCCCC1)[C@H]1CCCC[C@H]1C(=O)O	Not Active		
